Results of several laboratories.
Target: Serine/threonine-protein kinase TAO2 (TAOK2, Homo sapiens, UniProt Q9UL54)
One construct used (Q9UL54 1-1235): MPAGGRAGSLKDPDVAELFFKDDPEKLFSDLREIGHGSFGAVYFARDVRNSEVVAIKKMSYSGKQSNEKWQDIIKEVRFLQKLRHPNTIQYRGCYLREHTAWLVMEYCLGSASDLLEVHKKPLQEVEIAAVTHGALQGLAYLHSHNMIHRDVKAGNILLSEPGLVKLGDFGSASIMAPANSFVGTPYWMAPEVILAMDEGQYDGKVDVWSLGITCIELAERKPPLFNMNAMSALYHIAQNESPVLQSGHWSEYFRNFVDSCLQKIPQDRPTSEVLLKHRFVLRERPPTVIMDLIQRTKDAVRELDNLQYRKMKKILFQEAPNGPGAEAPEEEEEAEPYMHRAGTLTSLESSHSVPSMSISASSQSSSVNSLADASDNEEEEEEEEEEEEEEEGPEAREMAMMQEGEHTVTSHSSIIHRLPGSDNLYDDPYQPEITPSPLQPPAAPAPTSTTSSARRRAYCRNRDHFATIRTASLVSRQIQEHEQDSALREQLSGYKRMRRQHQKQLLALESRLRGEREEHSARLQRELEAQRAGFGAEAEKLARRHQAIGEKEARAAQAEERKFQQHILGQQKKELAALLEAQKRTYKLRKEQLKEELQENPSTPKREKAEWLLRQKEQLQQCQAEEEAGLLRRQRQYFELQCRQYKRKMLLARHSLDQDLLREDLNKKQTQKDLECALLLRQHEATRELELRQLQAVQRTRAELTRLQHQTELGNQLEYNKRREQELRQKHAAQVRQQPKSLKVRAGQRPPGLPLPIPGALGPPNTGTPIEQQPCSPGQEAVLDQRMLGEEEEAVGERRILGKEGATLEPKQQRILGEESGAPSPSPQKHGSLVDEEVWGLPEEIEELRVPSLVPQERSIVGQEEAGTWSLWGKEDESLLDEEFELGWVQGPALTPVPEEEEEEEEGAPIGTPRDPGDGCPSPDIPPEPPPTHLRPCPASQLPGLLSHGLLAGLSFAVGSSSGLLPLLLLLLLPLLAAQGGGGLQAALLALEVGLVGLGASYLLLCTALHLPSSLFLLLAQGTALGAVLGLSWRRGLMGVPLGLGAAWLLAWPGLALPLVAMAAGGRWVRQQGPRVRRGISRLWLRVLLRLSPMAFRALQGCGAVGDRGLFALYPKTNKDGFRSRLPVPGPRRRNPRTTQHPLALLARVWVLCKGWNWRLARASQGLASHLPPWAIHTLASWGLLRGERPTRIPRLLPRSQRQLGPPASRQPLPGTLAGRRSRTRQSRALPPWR

SMILES	effect on	technique	concentration	remaining binding [%]
Cc1nc(Cc2cccc(C(F)(F)F)c2)sc1-c1ccc(C(N)=O)nc1	cell-free assay	competition with immobilised ligand	1 µM	86
O=C(NCCCN1CCOCC1)c1ccc(Nc2nccc(-c3cc4ccccc4s3)n2)cc1	binding	competition with immobilised ligand	1 µM	80
C[C@H]1CCN(c2nccc(-c3cnn4ncccc34)n2)C1	binding	–	1 µM	70
FC(F)(F)Oc1cccc(-c2cnc3ccc(-c4ccncc4)nn23)c1	binding	competition with immobilised ligand	5 µM	100
CCCCN(CCCC)C(=O)CN1C[C@H](c2cc(OC)c3c(c2)OCO3)[C@@H](C(=O)O)[C@@H]1CC(C)(C)CCC	cell-free assay	competition with immobilised ligand	1 µM	71.1
O=C(NCC1CCOCC1)c1n[nH]cc1NC(=O)c1c(F)cccc1F	binding	competition with immobilised ligand	1 µM	100
CN(CCCC(F)(F)F)c1nccc(-c2cnn3ncccc23)n1	binding	–	1 µM	100
O=C(c1ccc(Nc2nccc(-c3cc4ccccc4s3)n2)cc1)N1CCC(N2CCCC2)CC1	binding	competition with immobilised ligand	1 µM	71
Nc1ncc2c(n1)-c1c([nH]c3ccc(C#CC4CC4)cc13)CCCC2	binding	competition with immobilised ligand	1 µM	90
COc1ccc2c(c1)O[C@H](c1ccc(OC)c(OC)c1)C[C@@H]2NC(=O)C1(c2ccc3c(c2)OC(F)(F)O3)CC1	cell-free assay	competition with immobilised ligand	1 µM	98
C=CC(=O)N1CCC(C(=O)NCC(=O)N2CCN(c3nc(-c4cnc(N)nc4C(F)F)nc(N4CCOCC4)n3)CC2)CC1	binding	competition with immobilised ligand	1 µM	72
N[C@@H]1CCN(c2nccc(-c3cnn4ncccc34)n2)C1	binding	–	1 µM	100
O=C(c1ccc(Nc2ncc(Cl)c(-c3ccc(Cl)s3)n2)cc1)N1CCC(N2CCCC2)CC1	binding	competition with immobilised ligand	1 µM	65
CN(C)c1ncc(F)c(-c2cnn3ncccc23)n1	binding	–	1 µM	79
CCc1ccccc1C(=O)Nc1n[nH]c2c(C)c(F)c(C3C(C#N)=C(C)N(C)C(C)=C3C#N)cc12	cell-free assay	competition with immobilised ligand	1 µM	96
CC1CCCN1c1nccc(-c2cnn3ncccc23)n1 (stereo not shown)	binding	–	1 µM	100
Cn1nc(C(=O)NCc2ccc(C(=O)O)cc2)cc1-c1ccc2[nH]ccc2c1	cell-free assay	competition with immobilised ligand	0.1 µM	82
CNC(=O)[C@@H]1CC[C@@H](n2c(-c3ccc4cnccc4c3)nc3ccc(C(=O)NCc4cccc(C(N)=O)c4)cc32)C1	binding	competition with immobilised ligand	1 µM	98
Cc1cc(NC(=O)c2cccc(S(F)(F)(F)(F)F)c2)cc(-n2ccn3nc(-c4cccnc4)cc23)c1	cell-free assay	competition with immobilised ligand	1 µM	91.3
Cc1cnn2ncc(-c3ccnc(N(C)C)n3)c2c1	binding	–	1 µM	94
CN(C)C(=O)Cn1cc(-c2nc([C@@](C)(c3ccc(-c4cnc(N)nc4)cc3)C3CC3)no2)cn1	cell-free assay	competition with immobilised ligand	1 µM	81
CN(C)c1nccc(-c2cnc3ncccn23)n1	binding	–	1 µM	76
